Source: PubChem BioAssay (several laboratories)
Shown are actives, neighbours in structure and some others; about 4.6% of the full set was active somewhere.
Arbovirus inh = antivirals against arbovirus infection | inhibition, % at 10 µM | arbovirus infection cell-based antiviral screen | AID 1251 | 200,000 compounds, 0.37% hits; in the data active = inhibition above about 30%
Calb biofilm kill = mixture kills Candida albicans biofilm cells. inhibition, % at 7.6 µM. 120,000 compounds, 0.02% hits. C. albicans biofilm persisters + clotrimazole, fluorescence viability; primary screen in compound mixtures of four per well;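 note: compounds exposed to preformed 24 h biofilms for 48 h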
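Test system: C. albicans biofilms. Buffer or medium: RPMI/MOPS medium, pH 7.0. Timing: 48 h compound exposure at 37 °C. Technique: Alamar Blue fluorescence. Evaluation: percent inhibition of biofilm viability.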
p47phox inh = blocks human p47phox regulatory protein of NADPH oxidases. inhibition, % at 24.7 µM. AID 1274. 220,000 compounds, 0.53% hits. p47phox/p22phox peptide binding, fluorescence polarization, 2 h. P14598;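 active = inhibition above about 30%, limit read from the data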
WT yeast gro inh = growth inhibition of WT yeast, mitochondrial fusion screen; 190,000 compounds, 2.1% hits; inhibition, % at 10 µM; mitochondrial fusion phenotypic screen, WT strain; in the data active = inhibition above about 58%; tested in S. cerevisiae
Hck-Nef inh = inhibitors of human Hck kinase activated by Nef. Recombinant Hck-YEEI plus Nef, Z-Lyte FRET kinase assay. inhibition, % at 20 µM. 220,000 compounds, 0.68% hits. AID 463187;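 active = Hck-Nef kinase inhibition above about 50%, limit read from the data; inactive = inhibition below that limit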
Target sequence (P08631 whole entry, looked up): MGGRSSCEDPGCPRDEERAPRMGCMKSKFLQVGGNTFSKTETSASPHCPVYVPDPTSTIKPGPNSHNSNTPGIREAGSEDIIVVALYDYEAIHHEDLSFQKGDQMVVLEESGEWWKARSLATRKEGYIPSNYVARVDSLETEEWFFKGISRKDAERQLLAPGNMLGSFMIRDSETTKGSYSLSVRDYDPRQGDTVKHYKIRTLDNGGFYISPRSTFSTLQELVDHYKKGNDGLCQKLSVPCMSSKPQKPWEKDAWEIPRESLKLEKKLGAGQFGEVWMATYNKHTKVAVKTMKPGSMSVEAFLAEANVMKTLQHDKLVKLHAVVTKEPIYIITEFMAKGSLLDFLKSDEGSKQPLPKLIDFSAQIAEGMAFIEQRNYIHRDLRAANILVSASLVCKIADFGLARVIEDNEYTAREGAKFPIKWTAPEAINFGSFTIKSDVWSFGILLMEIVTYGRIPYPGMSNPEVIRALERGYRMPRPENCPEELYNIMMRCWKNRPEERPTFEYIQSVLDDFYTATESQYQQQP
RAM network inh = inhibitors of the yeast RAM network | S. cerevisiae dse1pr::URA3 reporter, 5-FOA growth OD615, 2 d; analog-sensitive cbk1-as2 kinase mutant strain | inhibition, % at 50 µM | 190,000 compounds, 1.8% hits | AID 868;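 active = inhibition above a set limit, 3 SD over mean compound inhibition, cut at about 8.4% in these data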;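 note: inhibition rescues growth on 5-FOA so higher OD means more RAM inhibition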
Hits are given with their value; i = inactive; ? = inconclusive; nt = no result shown; + = active, no number.

SMILES	Arbovirus inh	Calb biofilm kill	p47phox inh	WT yeast gro inh	Hck-Nef inh	RAM network inh
COc1cc(Br)c(Br)c(Br)c1N	nt	i	i	nt	i	nt
CC(=O)c1cccc(N(C(=O)Cn2nnc3ccccc32)C(C(=O)NCC2CCCO2)c2ccc(N3CCOCC3)cc2)c1 (stereo not given)	i	i	i	i	i	11
NS(=O)(=O)c1ccc(CCNC(=O)c2ccc(C#CC3(O)CCCCC3)cc2)cc1	i	i	i	i	i	i
CC[n+]1ccc(/C=C2\Sc3ccccc3N2CCCS(=O)(=O)[O-])c2ccccc21	i	i	i	i	i	i
O=[N+]([O-])c1ccc(/C=N/Nc2nc(N3CCCCC3)nc(N3CCCCC3)n2)o1	i	nt	i	70	i	i
Cc1c(C(=O)NC(Cc2ccccc2)c2nc3ccccc3[nH]2)cccc1[N+](=O)[O-] (stereo not given)	33	i	i	i	i	i
COc1ccc(CC(=O)NNC(=O)c2nn(Cc3ccccc3)c(=O)c3ccccc23)cc1OC	nt	i	142	nt	i	nt
CCC(=C(c1ccc(OC)cc1)c1ccc(OC)cc1)c1cn(CC(O)CN(CCO)CCO)c2ccccc12 (stereo not given)	i	i	i	97.7	i	i
CC1Cc2nc(SCC(=O)N3CCc4ccccc43)n(C)c(=O)c2S1 (stereo not given)	i	nt	34	i	i	i
COc1ccc(OC)c(-c2cc(C(=O)Nc3c(C)nn(Cc4ccccc4)c3C)no2)c1	i	nt	i	59.9	i	i
CCOC(=O)C1CCN(c2ncnc3c2nnn3Cc2ccccc2Cl)CC1	i	i	i	i	i	8.4
C#CCOCCOCCOCCNc1nc(N2CCN(C(=O)[C@H](CCCCN)n3cc([C@@H](N)CO)nn3)CC2)nc(N2CCN(C(=O)[C@H](Cc3cc4ccccc4[nH]3)n3cc([C@@H](N)CO)nn3)CC2)n1	nt	i	39	nt	i	nt
NC(=O)C1(C(N)=O)OC1c1ccc(Cl)c(Cl)c1 (stereo not given)	nt	i	i	nt	i	nt
Clc1ccc(-c2noc(CN3CCN(c4ccccc4)CC3)n2)cc1	i	nt	i	i	i	i
Cc1cc(C)nc(N2CCCC(C(=O)NCc3cccs3)C2)n1 (stereo not given)	i	nt	i	70	i	i
CCC1=NNc2cccc3c(OC)ccc1c23	i	nt	138.3	i	i	i
CCNC(=S)NNC(=O)c1cc(-c2ccc(OC)cc2)nc2ccccc12	i	i	i	68	i	i
CC(C)(C)C1C/C(=C/c2ccccn2)C(=O)/C(=C/c2ccccn2)C1 (stereo not given)	i	?	i	69	i	i
O=C(NCCc1ccccc1)C(=O)NCC1CCNCC1	i	i	i	i	i	i
O=C(/C=C/Nc1ccc([N+](=O)[O-])cc1Br)c1cccc2ccccc12	i	i	i	i	i	i
O=C(COC(=O)[C@@H]1CCCN1S(=O)(=O)c1ccccc1F)Nc1ccc(OC(F)F)cc1	i	i	i	i	i	i
COc1ccc2c(Cl)c(C(=O)N/N=C/c3ccc4c(c3)OCO4)sc2c1	i	nt	i	i	i	i
Cc1ccc2nc(C)c(C(=O)N/N=C/c3ccccc3[N+](=O)[O-])cc2c1	i	i	i	i	i	i
CCOc1ccc(NS(=O)(=O)c2ccc(NS(=O)(=O)c3ccc(SC)cc3)cc2)cc1	i	nt	i	i	i	8.9
CC(C)(C)c1ccc(C2CC2C(=O)N/N=C\c2cc3ccccc3nc2Cl)cc1 (stereo not given)	i	nt	i	i	i	i
SMILES	Arbovirus inh	Calb biofilm kill	p47phox inh	WT yeast gro inh	Hck-Nef inh	RAM network inh
CCOc1cccc(-c2nnc3sc(C4CCCCC4)nn23)c1	i	nt	i	71	i	i
OCCNC(=S)NCCc1ccccc1	i	i	i	i	i	i
CCNC(=O)NC(=O)C(C)OC(=O)[C@H](C)NS(=O)(=O)c1c(C)c(C)cc(C)c1C (stereo not given in full)	nt	i	i	nt	i	nt
COc1ccccc1C(=O)n1nc(-c2ccccc2)nc1NCc1ccco1	i	nt	i	83	i	i
COc1ccc(CN(CC2CCCO2)C(=O)c2cc3sccc3n2C)c(OC)c1 (stereo not given)	i	i	i	i	i	i
CNC(=O)COC(=O)c1cc(-c2ccco2)nc2ccccc12	nt	i	i	nt	i	nt
CC(C)N=c1scc(-c2cccs2)n1/N=C/c1ccc(O)c(O)c1O	i	i	i	82	i	i
OC(CNCCC1C=Nc2ccccc21)Cn1c2ccc(Cl)cc2c2cc(Cl)ccc21 (stereo not given)	i	i	i	98	i	i
OCCN1CCN(CC(O)COc2ccc(C34CC5CC(CC(C5)C3)C4)cc2)CC1 (stereo not given)	i	i	i	i	i	i
O=C(COC(=O)c1ccc(F)cc1F)Nc1ccc2[nH]c(=O)[nH]c2c1	i	i	i	i	i	i
Cc1ccc(Nc2nc(N)c([N+](=O)[O-])c(N3CCCC(C)C3)n2)cc1C (stereo not given)	i	i	i	96	i	i
CCCc1cc2c(OC(=O)CC)c(-c3ccc(C(=O)OCC)o3)c(=O)oc2cc1OC	58	i	i	i	i	i
Cc1ccc2nc(N(CCCN(C)C)C(=O)c3ccco3)sc2c1	i	i	i	i	i	i
Cc1cc(C)nc(-n2nc(C)cc2Nc2ccccc2)n1	i	nt	i	72	i	i
COc1cc(/C=C(/NC(=O)c2ccccc2)C(=O)N2CCN(C)CC2)c([N+](=O)[O-])cc1OC	i	i	36	i	i	i
CCc1c(C)sc2nc(C(C)C)nc(SCC(=O)N3CCc4ccccc4C3)c12	i	nt	i	61	i	i
Cc1nn(C(C)C(=O)NCC2CCCO2)c(=O)c2cc3occc3n12 (stereo not given)	i	nt	i	61	i	i
COc1ccc(C)c2sc(=NC(=O)c3ccccc3)n(C)c12	i	nt	44.6	i	i	i
Cc1cc(NC(=O)CSc2nc3ccccc3c(=O)n2CCCC(=O)NCc2ccco2)n[nH]1	i	nt	i	i	i	i
O=[N+]([O-])c1cc([N+](=O)[O-])c(N2CCCCCC2)cc1NCCO	i	nt	i	80.2	i	i
Cc1nnc(SCc2ccccc2)nc1/C=C/NOCc1ccc(Cl)cc1Cl	i	nt	i	i	i	8.5
O=[N+]([O-])c1ccc(NC(=S)NCCc2ccc(F)cc2)cc1	i	i	i	85	i	i
CCN(CC)Cc1c(O)c(Cl)cc2c(C)cc(=O)oc12	i	i	i	i	+	i
S=c1[nH]nc(-c2ccco2)n1/N=C/C=C/c1ccco1	i	i	i	i	i	i
Cc1ccc(S(=O)(=O)N(C)C)cc1NC(=O)COC(=O)COc1ccccc1[N+](=O)[O-]	i	i	i	i	i	i
